Source: ChEMBL document CHEMBL1121527, “Heterocyclic analogues of the antihypertensive beta-adrenergic blocking agent (S)-2-[3-(ter-butylamino)-2-hydroxypropoxy]-3-cyanopyridine” (1980)
Several values for one entry are separate records, joined by “and”; a condition that tells them apart may be missing. Equal values may be shown once.

Assays:
Canis familiaris [1] = assay: Beta adrenergic blockade activity was measured in anesthetized dogs by blockade of isoproterenol induced hypotension after iv administration; assay type: functional; settings: Canis lupus familiaris
Procedure, shortened: (§1)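 Mongrel dogs of either sex (8–13 kg) anesthetized with vinbarbital 50 mg/kg iv. Vagi cut, trachea cannulated, with artificial respiration only if required. Blood pressure recorded via femoral artery catheter and heart rate from the pressure pulse. Drugs given through a femoral vein catheter. Isoproterenol challenge at 0.5 μg/kg iv; the resulting hypotension and tachycardia were computed.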

Rattus norvegicus [2] = assay: Tested for maximum fall in mean arterial pressure in Spontaneously hypertensive rats after peroral administration by using 1% methyl cellulose as vehicle at 20 mg/kg; assay type: functional; settings: route oral
Canis familiaris [3] = assay: Tested for increase in iliac blood flow was measured in anesthetized dogs after timolol administered intravenous at dose 1600 mg/kg; assay type: functional, Canis lupus familiaris, Artery
Canis familiaris [4] = assay: Beta adrenergic blockade activity was measured in anesthetized dogs by blockade of isoproterenol induced tachycardia after iv administration; assay type: functional; settings: Canis lupus familiaris; procedure, shortened: as §1
Canis familiaris [5] = assay: Tested for increase in iliac blood flow was measured in anesthetized dogs before timolol administered intra arterially at dose […]; assay type: functional, Canis lupus familiaris, Artery
Procedure, shortened: (§2)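 Adult mongrel dogs of either sex (8–13 kg) under vinbarbital 50 mg/kg iv, with vagi cut and trachea cannulated. Carotid arterial pressure recorded. A 3.0 mm flow transducer on the right iliac artery. Intraarterial injections via a left femoral catheter tipped at the iliac bifurcation. Isoproterenol 0.4 μg ia given before and after timolol (320, 800 or 2000 μg/kg iv) to check β-blockade.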

Rattus norvegicus [6] = assay: Tested for maximum fall in mean arterial pressure in Spontaneously hypertensive rats after peroral administration by using 1% methyl cellulose as vehicle at 5 mg/kg; assay type: functional; settings: route oral
Canis familiaris [7] = assay: Tested for increase in iliac blood flow was measured in anesthetized dogs after timolol administered intravenous at dose 2000 mg/kg; assay type: functional, Canis lupus familiaris, Artery; procedure, shortened: as §2
Rattus norvegicus [8] = assay: Tested for maximum fall in mean arterial pressure in Spontaneously hypertensive rats after peroral administration by using 1% methyl cellulose as vehicle at 80 mg/kg; assay type: functional; settings: route oral
Canis familiaris [9] = assay: Tested for increase in iliac blood flow was measured in anesthetized dogs after timolol administered intravenous at dose 800 mg/kg; assay type: functional, Canis lupus familiaris, Artery; procedure, shortened: as §2
Rattus norvegicus [10] = assay: Tested for maximum fall in mean arterial pressure in Spontaneously hypertensive rats after peroral administration by using 1% methyl cellulose as vehicle at 1.25 mg/kg; assay type: functional; settings: route oral
Canis familiaris [11] = assay: Tested for increase in iliac blood flow was measured in anesthetized dogs after timolol administered intravenously at dose 800 µg/kg
Rattus norvegicus [12] = assay: Tested for maximum fall in mean arterial pressure in Spontaneously hypertensive rats after peroral administration by using 1% methyl cellulose as vehicle at 0.312 mg/kg; assay type: functional; settings: route oral
Rattus norvegicus [13] = assay: Tested for maximum fall in mean arterial pressure in Spontaneously hypertensive rats after peroral administration by using 1% methyl cellulose as vehicle at 0.078 mg/kg; assay type: functional; settings: route oral
Canis familiaris [14] = assay: Tested for increase in iliac blood flow was measured in anesthetized dogs before timolol administered intra arterially at dose 400 mg/kg
Rattus norvegicus [15] = assay: Comparative effect on Maximum fall in mean arterial pressure of spontaneously hypertensive rat at the dose 0.312 mg/kg per os; assay type: functional, Artery
Rattus norvegicus [16] = assay: Comparative effect on Maximum fall in mean arterial pressure of spontaneously hypertensive rat at the dose 0.625 mg/kg per os; assay type: functional, Artery
Rattus norvegicus [17] = assay: Comparative effect on Maximum fall in mean arterial pressure of spontaneously hypertensive rat at the dose 1.25 mg/kg per os; assay type: functional, Artery

CC(C)(C)NCC(O)COc1nscc1Br (configuration not stated)
ED50 (Canis familiaris [1]): 3 µg/kg | MAP (Rattus norvegicus [2]): 30 mmHg | Activity (Canis familiaris [3]): 33 mL/min | ED50 (Canis familiaris [4]): 3 µg/kg | Activity (Canis familiaris [5]): 31 mL/min | MAP (Rattus norvegicus [6]): 41 mmHg

CCOC(=O)c1sc(SC)nc1OCC(O)CNC(C)(C)C (configuration not stated)
MAP (Rattus norvegicus [2]): 15 mmHg

CCOC(=O)c1scnc1OCC(O)CNC(C)(C)C (configuration not stated)
MAP (Rattus norvegicus [2]): 9 mmHg

CC(C)(C)NCC(O)COc1nc2ncccc2cc1C#N (configuration not stated)
MAP (Rattus norvegicus [2]): 28 mmHg | Activity (Canis familiaris [5]): 0 mL/min | MAP (Rattus norvegicus [6]): 22 mmHg

CC(C)(C)NCC(O)COc1nscc1C#N (configuration not stated)
ED50 (Canis familiaris [1]): 27 µg/kg | MAP (Rattus norvegicus [2]): 52 mmHg | Activity (Canis familiaris [7]): 20 mL/min | ED50 (Canis familiaris [4]): 28 µg/kg | Activity (Canis familiaris [5]): 22 mL/min | MAP (Rattus norvegicus [6]; 5 mg/kg): 27 mmHg and 9 mmHg

Cc1nc(OC[C@@H](O)CNC(C)(C)C)c(C(N)=O)s1
MAP (Rattus norvegicus [2]): 11 mmHg

CC(C)(C)NC[C@H](O)COc1nc(-c2ccccc2)sc1C(N)=O
MAP (Rattus norvegicus [2]): 15 mmHg

CC(C)(C)NC[C@H](O)COc1nc(-c2ccccc2)sc1C#N
MAP (Rattus norvegicus [8]): 14 mmHg | MAP (Rattus norvegicus [2]): 9 mmHg | MAP (Rattus norvegicus [6]): 11 mmHg

Cc1sc(-c2ccccc2)nc1OC[C@@H](O)CNC(C)(C)C
MAP (Rattus norvegicus [8]): 12 mmHg | MAP (Rattus norvegicus [2]): 17 mmHg

CCOC(=O)c1sc(-c2ccccc2)nc1OC[C@@H](O)CNC(C)(C)C
MAP (Rattus norvegicus [2]): 10 mmHg

Cc1sc(-c2ccncc2)nc1OC[C@@H](O)CNC(C)(C)C
MAP (Rattus norvegicus [2]): 41 mmHg | MAP (Rattus norvegicus [6]): 8 mmHg

Cc1nc(OC[C@@H](O)CNC(C)(C)C)c(C#N)s1
MAP (Rattus norvegicus [2]): 21 mmHg

CC(C)(C)NCC(O)COc1nc2ccncc2cc1C#N (configuration not stated)
MAP (Rattus norvegicus [2]): 22 mmHg

CC(C)(C)NCC(O)COc1ncccc1C#N (configuration not stated)
Activity (Canis familiaris [9]): 62 mL/min | ED50 (Canis familiaris [1]): 5.2 µg/kg | MAP (Rattus norvegicus [10]): 47 mmHg | Activity (Canis familiaris [11]): 38 mL/min | MAP (Rattus norvegicus [12]): 30 mmHg | MAP (Rattus norvegicus [13]): 19 mmHg | Activity (Canis familiaris [7]): 90 mL/min | ED50 (Canis familiaris [4]): 1.5 µg/kg | Activity (Canis familiaris [5]): 98 mL/min

CSc1nc(OCC(O)CNC(C)(C)C)c(C(N)=O)s1 (configuration not stated)
MAP (Rattus norvegicus [2]): 11 mmHg

CC(C)(C)NCC(O)COc1ncsc1C#N (configuration not stated)
ED50 (Canis familiaris [1]): 30 µg/kg | MAP (Rattus norvegicus [2]): 37 mmHg | MAP (Rattus norvegicus [10]): 29 mmHg | MAP (Rattus norvegicus [12]): 26 mmHg | MAP (Rattus norvegicus [13]): 11 mmHg | ED50 (Canis familiaris [4]): 10 µg/kg | Activity (Canis familiaris [5]): 125 mL/min | MAP (Rattus norvegicus [6]): 42 mmHg

CC(C)(C)NCC(O)COc1nccnc1C#N (configuration not stated)
MAP (Rattus norvegicus [2]): 8 mmHg

CC(C)(C)NCC(O)COc1nsnc1C#N (configuration not stated)
MAP (Rattus norvegicus [6]): 9 mmHg

CC(C)(C)NCC(O)COc1ccsn1 (configuration not stated)
MAP (Rattus norvegicus [2]): 22 mmHg | MAP (Rattus norvegicus [10]): 8 mmHg | MAP (Rattus norvegicus [6]): 26 mmHg

Cc1nc(OCC(O)CNC(C)(C)C)c(C(N)=O)s1 (racemic)
MAP (Rattus norvegicus [2]): 23 mmHg | MAP (Rattus norvegicus [10]): 22 mmHg | MAP (Rattus norvegicus [6]): 30 mmHg

NNc1nncc2ccccc12 [HYDRALAZINE]
Activity (Canis familiaris [14]): 78 mL/min | Activity (Canis familiaris [5]): 66 mL/min

CC(C)NCC(O)COc1cccc2ccccc12 (configuration not stated) [PROPRANOLOL]
ED50 (Canis familiaris [1]): 19 µg/kg | MAP (Rattus norvegicus [2]): 14 mmHg | MAP (Rattus norvegicus [10]): 12 mmHg | ED50 (Canis familiaris [4]): 51 µg/kg | MAP (Rattus norvegicus [6]): 7 mmHg

CC(C)(C)NC[C@H](O)COc1nsnc1N1CCOCC1 [TIMOLOL]
MAP (Rattus norvegicus [15]): 3 mmHg | ED50 (Canis familiaris [1]): 1.3 µg/kg | MAP (Rattus norvegicus [16]): 0 mmHg | ED50 (Canis familiaris [4]): 2.4 µg/kg | MAP (Rattus norvegicus [17]): -1 mmHg
